This note sets out measurements from article PMC10099395 (Chemistry (Weinheim an Der Bergstrasse, Germany), 2022).

Broadly, the GI50 is the concentration at which growth is held to half of that of the control.

The subject of experiment [1] is 25TAG (5′-FAM, 3′-TAMRA) (DNA, G4) TAGGGTTAGGGTTAGGGTTAGGGTT
Kind of experiment: fluorescence melting. The note with it: 100 mM KCl; 10 mM LiAsO2Me2, pH 7.2; 0.4 μM compound, 0.2 μM DNA.

Experiment [2] has as its system T98G cells (multidrug-resistant glioblastoma). Kind of experiment: Cytotoxicity assay. Particulars: Homo sapiens, 96 h, read-out: GI50, T98G. The experiment is classed as cell-based. In short, it runs like this:
(§1)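 Adherent cells grown in MEM GlutaMAX with 10 % FBS, 1 % penicillin/streptomycin and 1 % non-essential amino acids at 37 °C, 5 % CO₂, passaged with TrypLE. Cells were plated at 0.125×10⁵ cells mL⁻¹ and test compound in DMSO was added after 4 h ([…], 0.5 % v/v DMSO). After 96 h, CellTiter-Glo luminescence was read and viability expressed relative to the DMSO control. Each condition was run at least three times, with two technical replicates per plate.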

In experiment [3] the test system is MRC-5 cells (noncancerous lung fibroblast). Kind of experiment: Cytotoxicity assay. The experiment is classed as cell-based. The note with it: Homo sapiens, MRC5, 96 h, read-out: GI50, MRC-5. In short, it runs like this:
as §1

For experiment [4], the system named is A549 cells (cisplatin-resistant non-small-cell lung carcinoma). Kind of experiment: Cytotoxicity assay. The experiment is classed as cell-based, human. The note with it: for GI50: Homo sapiens, A549, 96 h, read-out: GI50, A549. In short, it runs like this: as §1
Experiment [5] concerns 25TAG (G4-DNA, hybrid-2, variant of human telomeric sequence). Kind of experiment: Fluorescence-melting experiments. The experiment is classed as binding. The note with it: pure ligand 0.4 μM, DNA 0.2 μM. In short, it runs like this: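 FAM/TAMRA-labelled oligonucleotides were annealed (95 °C, 5 min) at 0.23 μM in target-specific buffer. Final concentrations were 0.2 μM DNA and 1 μM ligand; as-synthesized mixtures were diluted in buffer without further treatment, and pure ligands were run at 0.1–1.0 μM. Melting used a 0.5 °C min⁻¹ ramp with FAM-channel fluorescence. Tm came from first-derivative peaks, and ΔTm was the difference of means from three experiments. ΔTm detection tops out at 36 °C (96 °C).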

Where only a bound is given, the exact number is not on record here.

As for `C[n+]1cc(NC(=O)c2ccc3ccc4ccc(C(=O)Nc5cc6ccccc6[n+](C)c5)nc4c3n2)cc2ccccc21`, in experiment [1], the ΔT m was more than 30 °C.
Take `C[n+]1cccc2cc(C=NNC(=O)c3ccc4ccc5ccc(C(=O)NN=Cc6ccc7c(ccc[n+]7C)c6)nc5c4n3)ccc21.[I-].[I-]` [3Ef]: the GI50 in experiment [2] stood at 11.2 ± 1.4 µM; in experiment [3] it was 26.7 ± 2.4 µM; in experiment [4], 0.4 ± 0.06 µM. Also, the “selectivity index, A549 with respect to MRC-5 cells” value in experiment [4] (ratio of GI50 values, 96 h) is recorded as approximately 67.
As for `O=C(NN=Cc1ccc(C[n+]2ccccc2)cc1)c1ccc2ccc3ccc(C(=O)NN=Cc4ccc(C[n+]5ccccc5)cc4)nc3c2n1.[Br-].[Br-]` [3Ei], the values for the GI50 in experiment [2], in experiment [3] and in experiment [4] were 29.7 ± 2 µM, 59.1 ± 5.5 µM and 3.2 ± 0.6 µM, respectively. Moreover, the “ΔTm, 25TAG, pure ligands” value in experiment [5] was more than 30 °C.
